Results from ChEMBL document CHEMBL1123541, “Preparation and antitumor activity of 7-substituted 1,2-aziridinomitosenes” (J Med Chem, 1986).

Experiments:
[1] = test system: P388; assay: (§1) Compound was tested for antitumor activity against P388 Murine leukemia in BDF1 female mice at a dose of 12.8 mg/kg per injection; type: functional, Mus musculus
Summary of the method: (§2)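 P388 ascites cells (10^6) implanted ip into BDF1 female mice. Aziridinomitosene given on day 1 only, six mice per dose; ten saline-treated mice on day 1 only as controls. Read-out is median survival time in days, %T/C = MST treated/MST control × 100, with 125 taken as significant. Mitomycin C run as a positive control at its optimal dose.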

[2] = test system: Mus musculus; assay: Average weight change of BDF1 female mice at a dose of 6.4 mg/kg per injection; type: functional
Summary of the method: (§3)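 BDF1 female mice implanted ip with 10^6 ascites leukemia cells, then given the aziridinomitosene on day 1 only, six mice per dose. Average weight change is the weight difference between the treated and control groups.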

[3] = test system: Mus musculus; assay: Average weight change of BDF1 female mice at a dose of 25.6 mg/kg per injection; type: functional; summary of the method: as §3
[4] = test system: P388; assay: Compound was tested for antitumor activity against P388 Murine leukemia in BDF1 female mice at a dose of 6.4 mg/kg per injection; type: functional, Mus musculus; summary of the method: as §2
[5] = test system: P388; assay: Compound was tested for antitumor activity against P388 Murine leukemia in BDF1 female mice at a dose of 25.6 mg/kg per injection; type: functional, Mus musculus; summary of the method: as §2
[6] = test system: P388; assay: Minimum effective dose determined against P-388 Murine leukemia in BDF1 female mice.; type: functional; conditions: Mus musculus, read-out: MED
[7] = test system: Mus musculus; assay: Average weight change of BDF1 female mice at a dose of 1.6 mg/kg per injection; type: functional; summary of the method: as §3
[8] = test system: P388; assay: Compound was tested for antitumor activity against P388 Murine leukemia in BDF1 female mice at a dose of 1.6 mg/kg per injection (MST treated / MST control x 100); type: functional, Mus musculus; summary of the method: as §2
[9] = test system: Mus musculus; assay: Average weight change of BDF1 female mice at a dose of 3.2 mg/kg per injection; type: functional; summary of the method: as §3
[10] = test system: Mus musculus; assay: Average weight change of BDF1 female mice at a dose of 12.8 mg/kg per injection; type: functional; summary of the method: as §3
[11] = Partition coefficient (logP); type: physicochemical; conditions: octanol/water
[12] = test system: Mus musculus; assay: Average weight change of BDF1 female mice at a dose of 51.2 mg/kg per injection; type: functional; summary of the method: as §3
[13] = test system: P388; assay: Compound was tested for antitumor activity against P388 Murine leukemia in BDF1 female mice at a dose of 51.2 mg/kg per injection; type: functional, Mus musculus; summary of the method: as §2
[14] = test system: P388; assay: Compound was tested for antitumor activity against P388 Murine leukemia in BDF1 female mice at a dose of 3.2 mg/kg per injection; type: functional, Mus musculus; summary of the method: as §2
[15] = test system: P388; assay: as §1; type: functional, Mus musculus; design: unit not given here; summary of the method: as §2
[16] = test system: P388; assay: Compound was tested for antitumor activity against P388 Murine leukemia in BDF1 female mice at a dose of 1.6 mg/kg per injection; type: functional, Mus musculus; summary of the method: as §2
[17] = test system: P388; assay: Compound was tested for antitumor activity against P388 Murine leukemia in BDF1 female mice at a dose of 3.2 mg/kg per injection (MST treated / MST control x 100); type: functional, Mus musculus; summary of the method: as §2
[18] = test system: L1210; assay: Compound was tested for antitumor activity against L-1210 Murine leukemia in BDF1 female mice at dose of 40 mg/kg inj; type: functional, Mus musculus
Summary of the method: (§4)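 L-1210 run per NCI protocol. 10^6 ascites cells implanted ip into BDF1 female mice. Aziridinomitosene given on day 1 only, six mice per dose, with a control group of 36 mice. Median survival time in days is recorded, and %T/C = MST treated/MST control × 100, with 125 taken as significant.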

[19] = test system: Mus musculus; assay: Average weight change of BDF1 female mice at a dose of 32 mg/kg per injection; type: functional; summary of the method: as §3
[20] = test system: Mus musculus; assay: Average weight change of BDF1 female mice at a dose of 64 mg/kg per injection; type: functional; summary of the method: as §3
[21] = test system: P388; assay: Compound was tested for antitumor activity against P388 Murine leukemia in BDF1 female mice at a dose of 32 mg/kg per injection; type: functional, Mus musculus; summary of the method: as §2
[22] = test system: P388; assay: Compound was tested for antitumor activity against P388 Murine leukemia in BDF1 female mice at a dose of 64 mg/kg per injection; type: functional, Mus musculus; summary of the method: as §2
[23] = test system: P388; assay: Compound was tested for antitumor activity against P388 Murine leukemia in BDF1 female mice at a dose of 8 mg/kg per injection; type: functional, Mus musculus; summary of the method: as §2
[24] = test system: Mus musculus; assay: Average weight change of BDF1 female mice at a dose of 8 mg/kg per injection; type: functional; summary of the method: as §3
[25] = test system: P388; assay: Compound was tested for antitumor activity against P388 Murine leukemia in BDF1 female mice at a dose of 16 mg/kg per injection; type: functional, Mus musculus; summary of the method: as §2
[26] = test system: Mus musculus; assay: Average weight change of BDF1 female mice at a dose of 16 mg/kg per injection; type: functional; summary of the method: as §3
[27] = test system: L1210; assay: Compound was tested for antitumor activity against L-1210 Murine leukemia in BDF1 female mice at dose of 20 mg/kg inj; type: functional, Mus musculus; summary of the method: as §4
[28] = test system: P388; assay: Compound was tested for antitumor activity against P388 Murine leukemia in BDF1 female mice at a dose of 1.6 mg/kg per injection given as MST treated / MST control x 100; type: functional, Mus musculus; summary of the method: as §2
[29] = test system: Mus musculus; assay: Average weight change of BDF1 female mice at a dose of 6 mg/kg per injection; type: functional; summary of the method: as §3
[30] = test system: L1210; assay: Compound was tested for antitumor activity against L-1210 Murine leukemia in BDF1 female mice at a dose of 24 mg/kg per injection; type: functional, Mus musculus; summary of the method: as §4
[31] = test system: Mus musculus; assay: Average weight change of BDF1 female mice at a dose of 24 mg/kg per injection; type: functional; summary of the method: as §3
[32] = test system: Mus musculus; assay: Average weight change of BDF1 female mice at a dose of 48 mg/kg per injection; type: functional; summary of the method: as §3
[33] = test system: L1210; assay: Compound was tested for antitumor activity against L-1210 Murine leukemia in BDF1 female mice at a dose of 48 mg/kg per injection; type: functional, Mus musculus; summary of the method: as §4
[34] = test system: L1210; assay: Compound was tested for antitumor activity against L-1210 Murine leukemia in BDF1 female mice at a dose of 6 mg/kg per injection; type: functional, Mus musculus; summary of the method: as §4
[35] = test system: Mus musculus; assay: Average weight change of BDF1 female mice at a dose of 12 mg/kg per injection; type: functional; summary of the method: as §3
[36] = test system: L1210; assay: Compound was tested for antitumor activity against L-1210 Murine leukemia in BDF1 female mice at a dose of 12 mg/kg per injection; type: functional, Mus musculus; summary of the method: as §4
[37] = test system: Mus musculus; assay: Average weight change of BDF1 female mice at a dose of 1.5 mg/kg per injection; type: functional
Summary of the method: (§5)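 L-1210 leukemia, NCI protocol: 10^6 ascites cells implanted ip into BDF1 female mice. Six mice per dose, single dose on day 1 only, with a 36-mouse control group. Read-out is median survival time (MST), reported as %T/C = MST treated/MST control × 100, with 125 taken as significant. Average weight change is treated minus control weight.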

[38] = test system: Mus musculus; assay: Average weight change of BDF1 female mice at a dose of 3 mg/kg per injection; type: functional; summary of the method: as §5
[39] = test system: L1210; assay: Compound was tested for antitumor activity against L-1210 Murine leukemia in BDF1 female mice at a dose of 3 mg/kg per injection; type: functional, Mus musculus; summary of the method: as §5
[40] = test system: L1210; assay: Compound was tested for antitumor activity against L-1210 Murine leukemia in BDF1 female mice at a dose of 1.5 mg/kg per injection; type: functional, Mus musculus; summary of the method: as §5

Compound	MST [1] [days]	Weight change [2] [g]	Weight change [3] [g]	MST [4] [%T/C]	MST [5] [% T/C]	minimal effective dose [6] [mg/kg]	Weight change [7] [g]	Weight change [9] [g]	Weight change [10] [g]	logP [11]	Weight change [12] [g]	MST [13] [days]	T/C [28] [%]	Weight change [29] [g]	Weight change [35] [g]	other results
CC1=C(N2CC2C)C(=O)c2c(COC(N)=O)c3n(c2C1=O)CC1NC31 (configuration not stated)	156	-0.4	-1	144	181	1.6	0	0	-0.5	0.82	-1.3	219	–	–	–	T/C [8]: 125%; MST [14]: 138 days
CC1=C(N2CC2)C(=O)c2c(COC(N)=O)c3n(c2C1=O)CC1C3N1C (configuration not stated)	–	-1.1	-2.2	172	239	1.6	-1.3	0	-1.9	0.71	-2.5	139	–	–	–	MST [15]: 172; MST [16]: 122 days; T/C [17]: 117%
C#CCNC1=C(C)C(=O)c2c(c(COC(N)=O)c3n2CC2NC32)C1=O (configuration not stated)	–	–	–	–	–	16	–	–	–	1.21	–	–	–	–	–	T/C [18]: 140%; Weight change [18]: -2.8 g; Weight change [19]: 0 g; Weight change [20]: -0.9 g; MST [21]: 144 days; MST [22]: 172 days; MST [23]: 122 days; Weight change [24]: -0.2 g; MST [25]: 128 days; Weight change [26]: -0.3 g; T/C [27]: 122%; Weight change [27]: -1.8 g
CC1=C(N)C(=O)c2c(COC(N)=O)c3n(c2C1=O)CC1C3N1C (configuration not stated)	100	–	-0.1	–	100	–	–	–	-0.4	–	–	–	211	–	–	–
CC1=C(N)C(=O)c2c(COC(N)=O)c3n(c2C1=O)CC1NC31 (configuration not stated)	117	-1.2	-0.8	117	128	25.6	–	–	-0.8	0.23	–	–	211	0.1	0	MST [30]: 100 days; Weight change [31]: -0.3 g; Weight change [32]: 0.2 g; MST [33]: 94 days; T/C [34]: 100%; T/C [36]: 100%
CO[C@@]12[C@H](COC(N)=O)C3=C(C(=O)C(C)=C(N)C3=O)N1C[C@@H]1N[C@@H]12 [MITOMYCIN]	–	–	–	–	–	–	–	–	–	–	–	–	–	-3.3	-4.8	Weight change [37]: -0.8 g; Weight change [38]: -0.9 g; T/C [39]: 118%; T/C [40]: 116%; % T/C [34]: 146%; % T/C [36]: 118%
